# The list is not random: actives were taken first. Their share in the collection is about 2.7%.
# mABHD4 FP – ABHD4 (mouse) inhibition, primary FP screen; Q8VD66; purified mABHD4, FP-Rh probe fluorescence polarization; inhibition, % at 8.92 µM; 370,000 tested, 0.54% active; AID 720543;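 active = inhibition exceeding the mean over every tested compound plus 3 SD, cut at about 30% in these data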;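 note: 0% = plate median of compound wells and 100% = S159A mutant with DMSO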
#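 Test system: mABHD4 protein; Read-out basis: % inhibition; Incubation: 45 min + 60 min at 25 °C; Repeats: single replicate; Technique: fluorescence polarization with parallel and perpendicular emission, 525/598 nm; Compound: 8.92 µM, single dose; Benchmarks: full inhibition S159A mutant plus DMSO, zero as sample-well median.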
# TCR-CD3 inh – blocks the human TCR-CD3 interaction | TAMRA-labeled TCR probe fluorescence, biochemical | 360,000 tested, 0.37% active | inhibition, % at 9.4 µM | AID 651800; in the data active = inhibition above about 19%;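 note: recombinant mutant TCR 2C K166C tagged with TAMRA read by polarization; 0% = receptor in buffer alone and 100% = receptor with positive control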
# SIAE inh – blocks human sialic acid acetylesterase. AID 1053197. 370,000 tested, 0.69% active. Q9HAT2. inhibition, % at 9.66 µM. SIAE FP-Rh probe binding, fluorescence polarization;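 active = inhibition above a cutoff: mean of compounds within the control limits plus 3 SD of those, cut at about 17% in these data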;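 note: 0% = plate median of compound wells and 100% = probe without SIAE protein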
# HTRA1 inhibitor – inhibitors of human serine peptidase HTRA1 | recombinant HTRA1, FP-rhodamine activity-based probe, fluorescence polarization | Q92743 | 340,000 tested, 0.5% active | inhibition, % at 5.96 µM; in the data active = inhibition above about 36%;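 note: 0% = enzyme with DMSO and 100% = wells lacking enzyme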
# PRMT1 inh – inhibitors of human PRMT1; inhibition, % at 2.79 µM; recombinant PRMT1, activity-based probe fluorescence polarization; 370,000 tested, 1.3% active;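 active = inhibition above about 21% made by adding two undisclosed values, limit read from the data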
# Target sequence (Q99873 whole entry, looked up): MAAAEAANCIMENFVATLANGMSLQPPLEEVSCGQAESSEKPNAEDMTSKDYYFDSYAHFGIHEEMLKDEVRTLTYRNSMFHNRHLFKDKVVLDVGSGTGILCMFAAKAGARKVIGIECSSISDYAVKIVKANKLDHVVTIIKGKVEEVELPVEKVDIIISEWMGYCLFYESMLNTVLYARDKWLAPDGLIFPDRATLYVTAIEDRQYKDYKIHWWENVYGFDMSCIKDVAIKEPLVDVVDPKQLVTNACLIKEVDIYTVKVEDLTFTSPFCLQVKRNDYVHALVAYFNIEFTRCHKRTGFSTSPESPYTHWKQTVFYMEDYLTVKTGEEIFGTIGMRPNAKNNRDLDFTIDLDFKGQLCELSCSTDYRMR
# SIAE confirm – confirmation of human SIAE inhibitors | shares compounds with SIAE inh | SIAE FP-Rh activity-based probe, fluorescence polarization | inhibition, % at 9.66 µM | 2,300 tested, 13% active | AID 1117263;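 active = mean inhibition of the replicates above the hit cutoff set in the primary screen, cut at about 17% in these data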;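 note: 0% = SIAE with DMSO and probe and 100% = probe without SIAE; inhibitors lower polarization as more probe stays unbound to SIAE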
# * = called active by the depositor; / = no result shown.
SMILES,mABHD4 FP,TCR-CD3 inh,SIAE inh,HTRA1 inhibitor,PRMT1 inh,SIAE confirm
COc1cc(/C=N\Nc2nc(-c3ccc(C)cc3)c(NC(C)=O)s2)ccc1O,14,-4,22*,21,-1,33*
CC(C)(C)NCCC(O)c1cc(C(F)(F)F)nc2c(C(F)(F)F)cccc12 (stereo not given),11,-6,78*,6,-2,-5
CCC(C)NC(=O)CS(=O)Cc1nc(-c2cccc(C)c2)oc1C (stereo not given),-1,-6,25*,0,1,1
CCC(CO)Oc1cc(NCc2ccc(Cl)cc2Cl)c2ncn(C(C)C)c2c1 (stereo not given),28,-1,19*,9,-2,8
COc1ccc(-n2c(COc3ccccc3)nnc2SCc2nc3ccccc3[nH]2)cc1,-7,/,-4,/,-3,/
CCN(CC)S(=O)(=O)c1cc(Br)ccc1OC,-5,-5,18*,7,0,1
CCc1c(C2CC2)ncn1Cc1cccc(-c2ccccc2)c1,21,-3,3,/,-6,/
O=C1C2C(CC3c4ccccc4CCN32)CN1c1ccccc1 (stereo not given),-8,/,-2,/,-5,/
O=C(C[C@H]1C[C@@H]2c3cc(NC(=O)c4cccnc4)ccc3O[C@@H]2[C@H](CO)O1)NCc1ccncc1,4,5,3,1,0,/
CCOc1ccc2nc(NC(=O)Nc3cccs3)sc2c1,16,-1,34*,3,0,9
CN(C)c1ccc(N=Nc2ccc(S(N)(=O)=O)cc2)cc1,-11,-3,-5,0,-3,/
O=C(NCCCc1ccccc1)OC1CC2CC1[C@H]1CCCCN1C2 (stereo not given in full),3,/,11,/,-3,/
COc1ccc(/C=N/c2c(-c3ccc(OC)cc3)nc3n2CCS3)cc1,-5,-11,7,9,9,/
COc1ccc(C(=O)NCCn2ccc3ccccc32)cc1OC,2,-1,22*,-6,-3,0
Cc1ccc(S(=O)(=O)Nc2cc(=O)[nH]c(SCC(=O)Nc3ccccc3Cl)n2)cc1,-28,-1,-21,-33,1,/
Cc1cc2c(nc1C)CCCN2S(=O)(=O)c1ccc(C(F)(F)F)cc1,1,8,0,/,3,/
Cc1ccc(N(C)C(=O)c2ccc(CNc3c(N4CCC(C)CC4)c(=O)c3=O)cc2)cc1,8,-6,20*,2,-2,2
Cc1ccc(NC(=O)c2ccc(NCC3CCCO3)c([N+](=O)[O-])c2)cc1Cl (stereo not given),0,-2,72*,-6,0,0
CCCC(=O)N1CCC1(C)C(=O)Nc1ccc2nccnc2c1 (stereo not given),5,-1,-2,/,0,/
CCOc1ccc(NC(=O)CN(C)C(=O)c2c(C)nn(-c3ccccc3)c2Cl)cc1OCC,3,-1,19*,0,-1,0
NCCCC(C(=O)O)N(C(=O)OCc1ccccc1)C(=O)OCc1ccccc1 (stereo not given),5,4,-2,/,1,/
O=C(O)CCC(=O)Nc1nc(-c2ccccc2)cs1,0,-1,19*,6,1,4
OCc1cn(-c2ccccc2)nc1-c1ccco1,4,2,-10,-13,1,/
Cc1ccc(S(=O)(=O)N2CCN(C(C)C(=O)Nc3ccccc3-c3ccccc3)CC2)cc1 (stereo not given),3,-1,6,0,2,/
CCCCNC(=O)CS(=O)Cc1nc(-c2cccc(C)c2)oc1C (stereo not given),2,0,26*,-5,-1,2
SMILES,mABHD4 FP,TCR-CD3 inh,SIAE inh,HTRA1 inhibitor,PRMT1 inh,SIAE confirm
Cc1ccc(NC(=O)CC2C(=O)OCC3CCCCN32)cc1Cl (stereo not given),-6,5,7,-2,14,/
O=C(O)CSc1c2c(nc3cc(C(=O)N4CCOCC4)ccc13)CCCC2,5,12,27*,3,3,5
CC(=Nc1ccc(Cl)cc1N)c1c(O)cc(C)oc1=O,-2,-2,-7,/,3,/
COc1ccc(OC)c(-c2nnc3n2N=C(c2ccc(OC(F)F)c(OCC4CC4)c2)CS3)c1,-20,-4,-20,-122,4,/
Cn1cc(S(=O)(=O)N2CCN(c3ccccc3)CC2)c(=O)n(C)c1=O,10,-10,60*,3,6,2
O=C(N/N=C/c1ccc([N+](=O)[O-])s1)c1ccccc1,1,2,0,22,-2,/
CC(C)C1=CC2C3C(=O)N(c4ccccc4)C(=O)C3C1C(=O)C2(C)O (stereo not given),2,7,21*,/,-3,3
CC(C)(C)c1ccccc1NC(=O)COC(=O)CN1C(=O)NC2(CCCC2)C1=O,1,7,21*,5,2,4
CC(=O)N1CCN(c2ccc(NCc3ccc4c(c3)OCO4)cc2)CC1,18,6,20*,23,7,6
O=C1CC(c2ccccc2)=C(c2ccccc2)C1c1ccccc1 (stereo not given),-6,9,-6,-24,-3,/
CCCCNC(=O)O[C@@H]1C[C@H]2CCCC(=O)N3CC[C@@H](C1)[C@@H]23,0,5,-1,-1,0,/
O=C(NN=C1CCCC1)c1cc(Br)ccc1O,12,5,5,5,-1,/
CCOC(=O)c1c(NC(=O)c2ccoc2C)sc2c1CCC2,-7,0,24*,-12,1,5
Cc1cc(OCC(=O)NCc2ccccn2)c2c(C)cc(=O)oc2c1,0,-10,-11,-2,1,/
COC(=O)[C@]12C[C@H](CC(=O)NCCc3ccccc3OC)C(=O)N(Cc3ccco3)C1=C[C@H](C1CCCC1)O[C@@H]2C,5,/,3,/,-2,/
Cc1ccc(NC(=S)c2ccc(N(C)C)cc2)cc1,4,8,17*,5,1,0
O=C(NCCCN1CCCC1=O)C1CCN(S(=O)(=O)c2c(Cl)cccc2Cl)CC1,-2,0,-19,2,1,/
COc1ccc(CCNC(=O)CSc2ccccc2)cc1OC,-3,-1,7,-2,0,/
COC(=O)C(NC(C)=O)(Nc1ccc(Br)cn1)C(F)(F)F (stereo not given),-3,-2,-2,-1,2,/
CCc1nn(C)c(N)c1C,2,6,13,0,-4,/
O=C(c1ccc(N2C(=O)CCC2=O)cc1)N1CCCSC1=Nc1ccccc1,6,5,29*,-5,-3,5
Nc1ccc(S(=O)(=O)NNC(=O)C(=O)NNc2ccccn2)cc1,15,-2,-5,-6,-3,/
COc1ccc(/C=C2\N=C3CCCCCN3C2=O)cc1OC,-2,-2,110*,11,-2,5
O=C(Nc1ccc(Nc2ccccc2)cc1)c1ccc(Cl)cc1[N+](=O)[O-],8,-8,21*,/,7,5
Cc1cc([N+](=O)[O-])nn1Cc1ccc(C(=O)N/N=C/c2ccc(O)cc2O)cc1,12,10,19*,11,0,5
CCOc1ccccc1OCCC(=O)NNC(=O)Cn1nc(C)cc1C,6,1,17*,3,-2,4

# High-throughput results as filed in PubChem.
